Measurements: ChEMBL document CHEMBL3407418, “Fragment-based drug discovery of 2-thiazolidinones as BRD4 inhibitors: 2. Structure-based optimization” (J Med Chem, 2015)

What was measured:
[1] = biological target: Bromodomain-containing protein 4 (Homo sapiens, UniProt O60885); experiment: Inhibition of BRD4(1) (unknown origin) incubated for 4 hrs by (+)-JQ1 fluorescent ligand based fluorescence anisotrophy
[2] = Growth inhibition of human MM1S cells after 72 hrs by CellTiter-Glo luminescent cell viability assay; settings: MM1.S
MV4-11 = experiment: Growth inhibition of human MV4-11 cells after 72 hrs by CellTiter-Glo luminescent cell viability assay; settings: MV4-11, 72 h
HT-29 = experiment: Growth inhibition of human HT-29 cells after 72 hrs by SRB assay; assay type: functional, cell-based; settings: HT-29, 72 h
Outline: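 HT-29 cells are grown in McCoy's 5A with 10% FBS at 37 °C, 5% CO2. DMSO stocks (0.01 mol/L) are diluted in normal saline just before use. Cells are treated in triplicate with gradient concentrations for 72 h at 37 °C.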

| SMILES | IC50 [1] [nM] | IC50 [2] [nM] | IC50 (MV4-11) [nM] | IC50 (HT-29) [nM] |
| --- | --- | --- | --- | --- |
| O=c1[nH]c(-c2cccc(S(=O)(=O)NC3CC3)c2)cs1 | 2260 |  |  |  |
| COc1ccc(NS(=O)(=O)c2cccc(-c3csc(=O)[nH]3)c2)cc1 | > 10000 |  |  |  |
| Nc1cc(-c2csc(=O)[nH]2)cc(S(=O)(=O)NC2CCCC2)c1 | 460 | 3580 | 689 | 6150 |
| O=c1[nH]c(-c2cccc(S(=O)(=O)NCc3ccccc3)c2)cs1 | > 10000 |  |  |  |
| O=c1[nH]c(-c2ccc(Cl)c(S(=O)(=O)NC3CCCC3)c2)cs1 | 250 | 3370 | 341 | 23700 |
| O=c1[nH]c(-c2cccc(S(=O)(=O)Nc3ccon3)c2)cs1 | 7340 |  |  |  |
| Cc1c(NC(=O)c2cccs2)cc(-c2csc(=O)[nH]2)cc1S(=O)(=O)NC1CCCC1 | 790 | 4090 | 602 | 20100 |
| O=c1[nH]c(-c2ccccc2F)cs1 | > 100000 |  |  |  |
| Cc1c(NC(=O)C2CC2)cc(-c2csc(=O)[nH]2)cc1S(=O)(=O)NC1CCCC1 | 220 | 1760 | 450 | 28500 |
| O=c1[nH]c(-c2cccc(S(=O)(=O)NCC3CCCO3)c2)cs1 (stereo not drawn) | 9310 |  |  |  |
| COCC(=O)Nc1ccc(-c2csc(=O)[nH]2)cc1S(=O)(=O)NC1CCCC1 | 400 | 2310 | 681 | 24600 |
| O=C(Nc1ccc(-c2csc(=O)[nH]2)cc1S(=O)(=O)NC1CCCC1)C1CC1 | 800 |  |  | 13000 |
| Nc1ccc(NS(=O)(=O)c2cccc(-c3csc(=O)[nH]3)c2)cc1 | 8330 |  |  |  |
| O=c1[nH]c(-c2cccc(S(=O)(=O)NCCc3cccs3)c2)cs1 | > 10000 |  |  |  |
| O=c1[nH]c(-c2cccc(S(=O)(=O)NC3CCCCC3)c2)cs1 | 2060 |  |  |  |
| CCCC(=O)Nc1cc(-c2csc(=O)[nH]2)cc(S(=O)(=O)NC2CCCC2)c1C | 930 |  |  | 23500 |
| CCCC(=O)Nc1cc(-c2csc(=O)[nH]2)cc(S(=O)(=O)NC2CCCC2)c1 | 170 | 2530 | 791 | 13900 |
| O=c1[nH]c(-c2cccc(S(=O)(=O)NC3CCCC3)c2)cs1 | 1400 |  |  |  |
| O=c1[nH]c(-c2cc(Br)cc(S(=O)(=O)NC3CCCC3)c2)cs1 | 300 |  |  | 57100 |
| O=c1[nH]c(-c2ccc(F)c(S(=O)(=O)NC3CCCC3)c2)cs1 | 500 |  |  | 35200 |
| O=c1[nH]c(-c2cccc(S(=O)(=O)NC3CCOC3)c2)cs1 (stereo not drawn) | 5820 |  |  |  |
